Experimental findings from ChEMBL document CHEMBL4138139, “Discovery of VU6005649, a CNS Penetrant mGlu7/8 Receptor PAM Derived from a Series of Pyrazolo[1,5-a]pyrimidines” (ACS Med Chem Lett, 2017) are described below.

In assay [1] the target is Sigma non-opioid intracellular receptor 1 (Homo sapiens) (UniProt Q99720). Briefly: Displacement of [3H] haloperidol from sigma1 receptor in human Jurkat cells at 10 uM after 4 hrs by scintillation counting method relative to control. The class given is cell-based. Put shortly:
(§1)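 Single-concentration screen at 10 μM in an outsourced profiling panel of 68 GPCRs, ion channels and transporters. Activity read out as percent inhibition of specific radioligand binding.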
(Loss of bound radioactivity is the signal in a displacement assay; it reports binding, not function.)

Assay [2] has as its target Sodium-dependent dopamine transporter (Homo sapiens) (UniProt Q01959). Put plainly: Displacement of [125I] RTI-55 from full length human recombinant DAT expressed in CHO cell membranes at 10 uM after 180 mins by scintillation counting method relative to control. Put shortly:
as §1

Assay [3] deals with Metabotropic glutamate receptor 6 (Homo sapiens, UniProt O15303). Put plainly: Negative allosteric modulation of human mGlu6 receptor expressed in HEK cells harboring GIRK channel assessed as decrease in glutamate-induced thallium flux incubated for 142 secs followed by glutamate addition measured after 120 secs by Fluo4-AM dye based fluorescence assay. It counts as functional, cell-based.
Chain of Metabotropic glutamate receptor 6 (O15303 whole entry): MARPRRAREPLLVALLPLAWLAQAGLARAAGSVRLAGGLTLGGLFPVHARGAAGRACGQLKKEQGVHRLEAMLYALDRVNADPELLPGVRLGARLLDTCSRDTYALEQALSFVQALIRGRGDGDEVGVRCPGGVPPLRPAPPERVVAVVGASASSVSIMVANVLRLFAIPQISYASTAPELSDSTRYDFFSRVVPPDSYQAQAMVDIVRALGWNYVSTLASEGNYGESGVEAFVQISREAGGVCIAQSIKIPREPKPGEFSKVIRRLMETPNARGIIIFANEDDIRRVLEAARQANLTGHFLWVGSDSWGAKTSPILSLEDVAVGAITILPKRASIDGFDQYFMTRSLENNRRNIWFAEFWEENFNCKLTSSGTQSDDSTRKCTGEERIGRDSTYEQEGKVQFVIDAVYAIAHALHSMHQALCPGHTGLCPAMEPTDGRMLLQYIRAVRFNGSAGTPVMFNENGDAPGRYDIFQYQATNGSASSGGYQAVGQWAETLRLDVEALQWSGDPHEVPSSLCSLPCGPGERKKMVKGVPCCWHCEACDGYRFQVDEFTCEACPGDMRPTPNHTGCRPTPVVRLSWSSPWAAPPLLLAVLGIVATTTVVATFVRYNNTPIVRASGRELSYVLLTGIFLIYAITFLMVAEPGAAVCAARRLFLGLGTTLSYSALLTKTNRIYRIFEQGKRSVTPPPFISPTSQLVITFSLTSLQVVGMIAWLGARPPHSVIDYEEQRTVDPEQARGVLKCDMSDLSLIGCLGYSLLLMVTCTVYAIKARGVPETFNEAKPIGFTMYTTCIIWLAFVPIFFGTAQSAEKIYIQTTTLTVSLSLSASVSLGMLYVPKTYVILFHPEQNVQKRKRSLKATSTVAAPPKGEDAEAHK

Assay [4] has as its target Cytochrome P450 2C9 (Homo sapiens, UniProt P11712). Briefly: Inhibition of CYP2C9 in human liver microsomes using diclofenac as substrate preincubated for 15 mins followed by NADPH addition measured after 8 mins by LC-MS/MS analysis. It counts as ADME. Background: Liver microsomes are vesicles of endoplasmic reticulum, rich in cytochrome P450 enzymes.
Assay [5] is filed under the species Rattus norvegicus. Put plainly: Displacement of [3H]batrachotoxinin from sodium channel site 2 in Wistar rat brain membranes at 10 uM after 60 mins by scintillation counting method relative to control. It counts as cell membranes. The note with it: Membrane. Put shortly:
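Single-concentration screen at 10 μM within a commercial lead-profiling panel of 68 GPCRs, ion channels and transporters. Activity read as percent inhibition of specific radioligand binding to each target.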

Assay [6] addresses Metabotropic glutamate receptor 2 (Rattus norvegicus, UniProt P31421). Put plainly: Positive allosteric modulation of rat mGlu2 receptor expressed in HEK cells assessed as increase in glutamate-induced calcium flux incubated for 142 secs followed by glutamate addition measured after 120 secs by Fluo4-AM dye based fluorescence assay. The class given is functional, cell-based. On the technique in general: Calcium flux is commonly read through the fluorescence of an indicator in the cells.

Assay [7] is filed under the species Mesocricetus auratus. Put plainly: Displacement of [3H] glyburide from KATP in syrian hamster HIT-T15 cell membranes at 10 uM after 120 mins by scintillation counting method relative to control. Put shortly: as §1
For assay [8], the species on record is Rattus norvegicus. Briefly: Displacement of [3H] GABA from GABA transporter in Wistar rat cerebral cortical membranes at 10 uM measured after 20 mins by scintillation counting method relative to control. Put shortly: as §1
For assay [9], the target named is Glucocorticoid receptor (Homo sapiens) (UniProt P04150). Put plainly: Displacement of [3H] dexamethasone from full length human recombinant glucocorticoid receptor expressed in insect cells at 10 uM after 24 hrs by scintillation counting method relative to control. Put shortly:
as §1

Assay [10] has as its target Sodium-dependent noradrenaline transporter (Homo sapiens) (UniProt P23975). Briefly: Displacement of [125I] RTI-55 from full length human recombinant NET expressed in MDCK cell membranes at 10 uM after 180 mins by scintillation counting method relative to control. Put shortly: as §1
The species named for assay [11] is Rattus norvegicus. Briefly: Displacement of [3H] Idazoxan from imidazoline I2 receptor in Wistar rat brain membranes at 10 uM after 30 mins by scintillation counting method relative to control. The class given is cell membranes. The settings on record: Membrane. Put shortly: as §1

The structures appear in SMILES notation.

Chain of Sodium-dependent dopamine transporter (Homo sapiens) (Q01959 whole entry): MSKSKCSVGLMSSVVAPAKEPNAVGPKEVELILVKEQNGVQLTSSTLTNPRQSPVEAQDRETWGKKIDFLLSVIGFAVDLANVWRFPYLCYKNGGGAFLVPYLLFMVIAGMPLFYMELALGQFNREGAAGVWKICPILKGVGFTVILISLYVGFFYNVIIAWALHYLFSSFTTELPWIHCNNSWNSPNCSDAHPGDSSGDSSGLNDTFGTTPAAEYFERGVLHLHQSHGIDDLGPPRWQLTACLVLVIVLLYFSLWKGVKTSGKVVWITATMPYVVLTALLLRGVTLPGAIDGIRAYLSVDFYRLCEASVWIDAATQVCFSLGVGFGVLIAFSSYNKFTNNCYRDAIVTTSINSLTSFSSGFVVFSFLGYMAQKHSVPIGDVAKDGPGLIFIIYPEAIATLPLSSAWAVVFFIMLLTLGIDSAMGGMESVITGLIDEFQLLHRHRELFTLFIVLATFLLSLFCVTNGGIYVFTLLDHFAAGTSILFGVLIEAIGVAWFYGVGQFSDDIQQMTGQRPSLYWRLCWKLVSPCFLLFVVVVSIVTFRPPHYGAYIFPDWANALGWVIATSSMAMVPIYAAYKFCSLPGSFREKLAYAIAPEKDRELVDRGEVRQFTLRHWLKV
Chain of Glucocorticoid receptor (Homo sapiens) (P04150 whole entry): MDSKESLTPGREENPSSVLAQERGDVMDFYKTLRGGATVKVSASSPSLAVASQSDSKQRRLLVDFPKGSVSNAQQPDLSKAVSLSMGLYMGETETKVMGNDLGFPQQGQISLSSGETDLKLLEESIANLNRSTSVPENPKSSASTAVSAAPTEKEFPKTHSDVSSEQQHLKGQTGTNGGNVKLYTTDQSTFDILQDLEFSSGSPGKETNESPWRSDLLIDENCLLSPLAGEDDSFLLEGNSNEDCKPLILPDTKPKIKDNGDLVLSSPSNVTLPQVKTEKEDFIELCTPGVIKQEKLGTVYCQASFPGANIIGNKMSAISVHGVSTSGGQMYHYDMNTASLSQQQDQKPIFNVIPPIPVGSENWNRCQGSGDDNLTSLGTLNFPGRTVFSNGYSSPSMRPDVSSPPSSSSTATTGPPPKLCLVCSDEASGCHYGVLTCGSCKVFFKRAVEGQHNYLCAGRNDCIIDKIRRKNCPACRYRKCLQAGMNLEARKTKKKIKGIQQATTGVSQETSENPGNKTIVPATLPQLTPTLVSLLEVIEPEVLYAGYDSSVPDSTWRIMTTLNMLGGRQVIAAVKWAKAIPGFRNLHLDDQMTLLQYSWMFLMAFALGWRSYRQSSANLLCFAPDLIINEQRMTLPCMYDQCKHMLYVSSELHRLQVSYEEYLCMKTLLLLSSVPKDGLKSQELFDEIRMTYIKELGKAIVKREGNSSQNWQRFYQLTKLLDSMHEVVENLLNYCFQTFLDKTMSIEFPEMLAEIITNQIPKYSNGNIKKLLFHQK
Chain of Sigma non-opioid intracellular receptor 1 (Homo sapiens) (Q99720 whole entry): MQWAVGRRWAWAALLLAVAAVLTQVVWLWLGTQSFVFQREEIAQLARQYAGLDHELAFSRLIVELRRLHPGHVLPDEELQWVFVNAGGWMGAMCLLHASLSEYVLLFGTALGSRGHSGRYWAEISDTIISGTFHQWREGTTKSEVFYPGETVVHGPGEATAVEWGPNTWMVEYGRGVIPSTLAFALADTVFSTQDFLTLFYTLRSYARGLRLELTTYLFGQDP
Chain of Metabotropic glutamate receptor 2 (P31421 whole entry): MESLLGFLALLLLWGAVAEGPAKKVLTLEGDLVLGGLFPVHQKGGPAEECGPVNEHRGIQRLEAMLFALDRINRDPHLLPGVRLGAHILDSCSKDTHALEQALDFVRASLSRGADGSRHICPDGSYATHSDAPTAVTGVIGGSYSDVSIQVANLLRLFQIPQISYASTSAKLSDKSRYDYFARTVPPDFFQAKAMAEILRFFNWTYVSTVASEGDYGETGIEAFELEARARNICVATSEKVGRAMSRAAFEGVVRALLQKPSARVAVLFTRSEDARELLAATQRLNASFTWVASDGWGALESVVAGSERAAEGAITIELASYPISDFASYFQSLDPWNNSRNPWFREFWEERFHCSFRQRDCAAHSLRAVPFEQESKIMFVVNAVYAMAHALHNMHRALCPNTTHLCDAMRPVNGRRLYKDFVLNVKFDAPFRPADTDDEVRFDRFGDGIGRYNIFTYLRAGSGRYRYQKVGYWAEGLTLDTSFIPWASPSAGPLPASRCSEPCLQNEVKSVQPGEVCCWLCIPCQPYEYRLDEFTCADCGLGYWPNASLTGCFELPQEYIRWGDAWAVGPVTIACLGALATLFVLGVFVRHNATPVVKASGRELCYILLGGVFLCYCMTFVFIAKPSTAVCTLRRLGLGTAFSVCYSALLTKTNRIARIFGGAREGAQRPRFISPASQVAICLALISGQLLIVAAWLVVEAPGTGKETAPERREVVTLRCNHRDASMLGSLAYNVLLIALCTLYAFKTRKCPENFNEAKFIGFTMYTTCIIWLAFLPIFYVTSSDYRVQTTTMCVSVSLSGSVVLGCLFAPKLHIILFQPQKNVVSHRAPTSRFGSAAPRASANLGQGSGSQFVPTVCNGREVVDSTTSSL
Chain of Cytochrome P450 2C9 (P11712 whole entry): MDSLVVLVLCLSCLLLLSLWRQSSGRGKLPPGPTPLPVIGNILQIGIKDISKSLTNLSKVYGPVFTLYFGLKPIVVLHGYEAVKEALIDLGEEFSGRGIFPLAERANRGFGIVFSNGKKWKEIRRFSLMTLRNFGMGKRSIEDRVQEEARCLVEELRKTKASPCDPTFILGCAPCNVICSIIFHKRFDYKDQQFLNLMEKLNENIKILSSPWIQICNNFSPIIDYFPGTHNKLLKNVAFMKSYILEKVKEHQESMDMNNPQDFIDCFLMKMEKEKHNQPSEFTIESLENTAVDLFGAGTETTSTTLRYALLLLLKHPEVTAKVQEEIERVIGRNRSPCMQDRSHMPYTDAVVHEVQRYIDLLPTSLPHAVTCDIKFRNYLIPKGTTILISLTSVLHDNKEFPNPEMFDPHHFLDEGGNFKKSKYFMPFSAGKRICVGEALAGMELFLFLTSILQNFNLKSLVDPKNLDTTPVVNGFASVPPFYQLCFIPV
Chain of Sodium-dependent noradrenaline transporter (Homo sapiens) (P23975 whole entry): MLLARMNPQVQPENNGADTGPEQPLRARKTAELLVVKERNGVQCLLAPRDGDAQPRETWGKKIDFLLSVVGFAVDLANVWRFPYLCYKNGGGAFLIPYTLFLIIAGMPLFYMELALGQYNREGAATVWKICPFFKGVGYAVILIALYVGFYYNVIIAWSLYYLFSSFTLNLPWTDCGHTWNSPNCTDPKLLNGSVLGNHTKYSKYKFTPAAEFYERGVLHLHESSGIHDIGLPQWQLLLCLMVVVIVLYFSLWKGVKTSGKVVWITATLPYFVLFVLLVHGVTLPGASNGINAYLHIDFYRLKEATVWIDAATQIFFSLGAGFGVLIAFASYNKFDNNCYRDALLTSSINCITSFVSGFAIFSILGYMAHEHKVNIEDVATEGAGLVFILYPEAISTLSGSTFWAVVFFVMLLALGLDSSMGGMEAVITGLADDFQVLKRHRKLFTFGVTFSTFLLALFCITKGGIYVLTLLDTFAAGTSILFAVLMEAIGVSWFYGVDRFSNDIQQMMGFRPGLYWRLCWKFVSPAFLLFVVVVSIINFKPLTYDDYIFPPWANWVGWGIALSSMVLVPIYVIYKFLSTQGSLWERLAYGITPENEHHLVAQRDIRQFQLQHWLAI

A word on the inhibition: it is the change of the read-out against control, counted positive when it falls. For orientation: IC50 means the concentration at which inhibition is half-maximal. Broadly, the EC50 is the concentration that produces a half-maximal response. Consider `COc1ccc(-c2c(C)nn3c(C(F)(F)F)cc(C)nc23)c(F)c1F`, for which the inhibition in [1], in [2], in assay [5], in assay [7], in [8] and in assay [9] was less than 50% throughout. In addition, the inhibition in assay [10] and in assay [11] was less than 50% each time. Further, the IC50 is more than 10 µM in [3] and 24.7 µM in assay [4]. Also, in [6], the concentration for a half-maximal effect (EC50) was more than 10 µM.
